From ChEMBL document CHEMBL4330151, “Antiviral Compounds from Codiaeum peltatum Targeted by a Multi-informative Molecular Networks Approach” (J Nat Prod, 2019)

What was measured:
Chikungunya virus = assay: Antiviral activity against Chikungunya virus Indian Ocean strain 899 infected in African green monkey Vero cells assessed as protection against virus-induced cytopathic effect after 5 days by MTS assay; assay type: functional, organism-based; settings: Indian Ocean strain 899, Vero, 120 h
[1] = Cytotoxicity against African green monkey Vero cells by MTS assay; assay type: cell-based; settings: chlorocebus sabaeus
Summary of the method: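 Uninfected Vero A cells were exposed to the same compound concentrations as the CHIKV antiviral plates and incubated 5 days at 37 °C, 5% CO2. MTS/PMS was added for 1.5 h and absorbance read at 498 nm. OD values were converted to control percentages, and CC50 was obtained by logarithmic interpolation. Values are medians ± absolute deviation of at least three independent assays.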

[2] = Inhibition of ZIKV N-terminal His6-tagged NS5 protein expressed in Escherichia coli using (Poly U) RNA template […] in presence of ATP by picogreen dye based assay; design: species or system Zika virus
[3] = Inhibition of DENV2 N-terminal His6-tagged NS5 protein expressed in Escherichia coli using (Poly U) RNA template […] in presence of ATP by picogreen dye based assay; design: species or system dengue virus type 2
[4] = Inhibition of GTP-bodipy binding to DENV2 N-terminal His6-tagged NS5 protein expressed in Escherichia coli after 15 mins by fluorescence polarization assay; design: species or system dengue virus type 2; settings: read-out: Kd(app)
Summary of the method: (§1)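 Buffer was 50 mM Tris pH 7.5, 50 mM NaCl, 0.01% NP40 and 1 mM DTT, with 50 nM GTP-bodipy. NS5 was 300 nM for DENV-2 and 150 nM for ZIKV, with seven compound concentrations in 5% DMSO. Plates were incubated 15 min at room temperature, and fluorescence polarization was read at 485/520 nm after background subtraction. Kdapp was curve-fitted from triplicates in a single experiment.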

[5] = Inhibition of DENV2 N-terminal His6-tagged NS5 protein expressed in Escherichia coli using (Poly U) RNA template […] in presence of ATP/Triton-X-100 by picogreen dye based assay; design: species or system dengue virus type 2
[6] = Inhibition of ZIKV N-terminal His6-tagged NS5 protein expressed in Escherichia coli using (Poly U) RNA template […] in presence of ATP/Triton-X-100 by picogreen dye based assay; design: species or system Zika virus
[7] = Inhibition of GTP-bodipy binding to ZIKV N-terminal His6-tagged NS5 protein expressed in Escherichia coli after 15 mins by fluorescence polarization assay; design: species or system Zika virus; settings: read-out: Kd(app); summary of the method: as §1
[8] = Selectivity index, ratio of CC50 for African green monkey Vero cells to EC50 for Chikungunya virus Indian Ocean strain 899 infected in African green monkey Vero cells; assay type: toxicity; settings: read-out: Ratio CC50/EC50
Summary of the method: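 SI is CC50 (Vero) divided by EC50 (CHIKV) from the same 5-day MTS assay. For CC50, uninfected Vero A cells were exposed to the same compound concentrations. CC50 is the concentration reducing viable cells by 50%, by logarithmic interpolation of OD 498 nm control percentages. Median of ≥3 independent assays.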

Structure (SMILES) | EC50 (Chikungunya virus) | CC50 [1] | IC50 [2] | IC50 [3] | Kd [4] | IC50 [5] | IC50 [6] | Kd [7] | selectivity ratio [8]
CC1(C)Oc2c(c(=O)[nH]c3ccccc23)[C@H]2[C@@H](Cl)[C@](C)(O)CC[C@@H]21 | > 288 µM | > 288 µM | – | – | – | – | – | – | –
COc1cc2c(C)c3c(cc2c2cc(O)c(C)cc12)O[C@H]1c2c(cc(O)c4cc(C)c(O)cc24)C(C)(C)C(=O)[C@@]1(OC)O3 | > 86 µM | > 172 µM | 4.8 µM | 4.5 µM | > 100 µM | > 100 µM | > 100 µM | > 100 µM | –
Cn1c(=O)c2c(c3ccccc31)OC(C)(C)[C@H]1CC[C@@](C)(O)[C@H](Cl)[C@H]21 | > 277 µM | > 208 µM | > 138 µM | > 119 µM | – | – | – | – | –
CO[C@]12Oc3c(cc4c(c3C)C(=O)C(=O)c3cc(C)c(O)cc3-4)O[C@H]1c1c(cc(O)c3cc(C)c(O)cc13)C(C)(C)C2=O | > 172 µM | > 172 µM | 8.1 µM | 12.1 µM | 9.3 µM | 67.2 µM | 36 µM | 32.1 µM | –
CC(=O)OCn1c(=O)c2c(c3ccccc31)OC(C)(C)[C@H]1CC[C@@](C)(O)[C@H](Cl)[C@H]21 | > 239 µM | > 239 µM | > 138 µM | > 119 µM | – | – | – | – | –
C=C(C)[C@@]12OC3(c4ccccc4)O[C@@H]1[C@@H]1[C@@H]4O[C@]4(CO)[C@@H](O)[C@@]4(O)[C@@H](C[C@H](C)[C@@H]4OC(=O)c4ccccc4)[C@@]1(O3)[C@](C)(O)[C@@H]2OC(=O)c1ccccc1 | 10 µM | 52 µM | > 69 µM | > 69 µM | – | – | – | – | 5
COc1cc2c3c(cc(O)c2cc1C)C(C)(C)C(=O)[C@@]1(OC)Oc2c(cc4c(cc(OC)c5cc(C)c(O)cc54)c2C)O[C@@H]31 | – | – | 10.9 µM | 14.5 µM | > 100 µM | > 100 µM | > 100 µM | > 100 µM | –
COc1cc2c3c(cc(O)c2cc1C)C(C)(C)C(=O)[C@@]1(OC)Oc2c(cc4c(cc(OC)c5cc(C)c(OC)cc54)c2C)O[C@@H]31 | – | – | 13.6 µM | 21.7 µM | > 100 µM | > 100 µM | > 100 µM | > 100 µM | –
Cn1c2c(c(=O)c3ccccc31)[C@H]1[C@@H](Cl)[C@](C)(O)CC[C@@H]1C(C)(C)O2 | > 277 µM | > 277 µM | – | – | – | – | – | – | –
COc1cc2c3c(cc(O)c2cc1C)C(C)(C)C(=O)[C@]1(OC)Oc2c(cc4c(cc(OC)c5cc(C)c(OC)cc54)c2C)O[C@@H]31 | – | – | 12.7 µM | 17.8 µM | > 100 µM | > 100 µM | > 100 µM | > 100 µM | –
C=C(C)[C@@]12OC3(c4ccccc4)O[C@@]4([C@H]([C@H]1O)[C@@H]1O[C@]1(CO)[C@@H](O)[C@@]1(O)[C@H]4C[C@H](C)[C@@H]1OC(=O)c1ccccc1)[C@](C)(O3)[C@@H]2OC(=O)c1ccccc1 | 4.4 µM | 49 µM | > 69 µM | > 69 µM | – | – | – | – | 11
COc1cc2c(C)c3c(cc2c2cc(O)c(C)cc12)O[C@H]1c2c(cc(O)c4cc(C)c(O)cc24)C(C)(C)C(=O)[C@]1(OC)O3 | > 172 µM | > 129 µM | 8.1 µM | 9.1 µM | > 100 µM | > 100 µM | > 100 µM | > 100 µM | –
Nc1ncnc2c1ncn2[C@@H]1O[C@H](COP(=O)(O)OP(=O)(O)OP(=O)(O)O)C[C@H]1O | – | – | 0.14 µM | 0.07 µM | – | – | – | – | –
